This is an account of results in PMC1557817 (Nucleic Acids Research, 2006).

Read-outs that look alike come from different tables or passages of the source.

One assay has as its target human eRF3 (Homo sapiens, UniProt P15170). The assay can be described thus: ITC binding of ligands to eRF3. In short, it runs like this: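 Run at 25°C in phosphate buffer pH 7.5 (25 mM K2HPO4, 0.1 M KCl, 10% glycerol, 1 mM DTT), MgCl2 0–10 mM. Cell: 6–15 μM His-tagged human eRF3 (aa 139–637), alone or with full-length eRF1, both E. coli-expressed. Syringe: ligand at 50–300 μM, 10 μl injections. Dilution heat subtracted; one-set-of-sites fit gave Ka and ΔH; ΔG and ΔS calculated; 2–4 repeats.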

The next assay has as its target eRF1•eRF3 (Homo sapiens, UniProt P15170). The assay can be described thus: ITC binding of guanine nucleotides to the eRF1•eRF3 complex.
The next assay deals with eRF3•GDP (Homo sapiens, UniProt P15170). In words: ITC binding of ligands to the eRF3•GDP complex. The following applies: absence of eRF1.
For the next assay, the target named is eRF1•eRF3•GDP (Homo sapiens, UniProt P15170). The assay can be described thus: Displacement ITC: eRF1•eRF3 saturated with GDP titrated with GTP. The conditions noted are these: Tris buffer, 2 mM Mg^2+, competitive ligand binding model. Summed up:
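Proteins: human eRF1 and truncated human eRF3 (aa 139–637), both with a C-terminal His6 tag, expressed in E. coli, purified by Ni-NTA then anion exchange, and dialysed into assay buffer. Method: eRF1•eRF3 in the cell was saturated with one HPLC-purified nucleotide, then titrated with 10 μl aliquots of the other. K2 = Kapp(1 + K1[L1]). Run at 25°C, pH 7.5; dilution heats subtracted; 2–4 runs.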

Assay [1] addresses truncated human eRF3 (amino acids 139-637), C-terminal hexahistidine (human) (UniProt P15170). In words: ITC.
The target is the same in assay [2]. In words: ITC. The source holds these as a separate data set. A general note: In ITC the heat of successive injections is recorded.
For another assay, the system named is S.pombe eRF3. The conditions noted are these: 2.0–2.5 mM Mg^2+ ref 24; cited from earlier work.
A further assay addresses prokaryotic RF3. The following applies: 5 mM Mg^2+ ref 28; cited from earlier work.

Regarding `Nc1nc2c(ncn2[C@@H]2O[C@H](COP(=O)(O)OP(=O)(O)OP(=O)(O)O)[C@@H](O)[C@H]2O)c(=O)[nH]1` [GTP], the “GTP binding to eRF3 (in words)” value on human eRF3 (phosphate or Tris, absence and presence of 2 mM Mg^2+) is reported as “failed to reveal any measurable GTP binding”. Further, at eRF1•eRF3 (2.0 mM Mg^2+), the “constant of GTP binding relative to that of GDP binding” value is “four times higher”. Moreover, on eRF1•eRF3 (Tris buffer), the “GTP binding, direct titration (in words)” value is given as “signal is too low to be measured directly”. Also, the “fold increase of GTP affinity by Mg^2+” value at eRF1•eRF3 (physiological Mg^2+ versus absence of Mg^2+) was 6 fold. Moreover, on eRF3•GDP, the “GTP binding to eRF3•GDP (in words)” value is “no binding was detected”. This molecule also came in with a GTP binding constant on eRF1•eRF3•GDP of 1.8e+06 M⁻¹.
In general, stoichiometry N refers to a count of units in the complex or per binding partner. In assay [1], “human eRF1 (wild-type), C-terminal hexahistidine (from UniProt P62495 1-437) (natural protein)” showed a dHobs (observed, not corrected for protonation) of -19.2 kcal/mol and a stoichiometry N of 0.47. In addition, in assay [2], the dHobs (observed, not corrected for protonation) was -13.5 kcal/mol.
As a reminder, the Kd is the equilibrium constant for the complex coming apart. Turning to `Nc1nc2c(ncn2[C@@H]2O[C@H](COP(=O)(O)OP(=O)(O)O)[C@@H](O)[C@H]2O)c(=O)[nH]1` [GDP], the “affinity of GDP for yeast eRF3 (in words)” value with S.pombe eRF3 was “lost”. Also, the “fold increase of Kd at 2 mM Mg^2+ versus absence of Mg^2+” value on human eRF3 (both phosphate and Tris buffers) was found to be 1.7 fold. Besides, the Kd on prokaryotic RF3 is 5.5 nM.
